pEC50: −log10 of the molar value. Where two headings read alike, the source gives them in different places.
Tests used:
r5-HT1.0 [1] = assay: Dose-response of sensor fluorescence change; type: cell-based, HEK293T cells; conditions: n = 3
g5-HT3.0 [2] = assay: Dose-response of sensor fluorescence change; type: cell-based, HEK293T cells; conditions: n = 3
g5-HT3.0 [3] = assay: Dose-response of sensor fluorescence change; type: cell-based, cultured rat cortical neurons; conditions: read-out: EC50 values
r5-HT1.0 [4] = assay: Dose-response of sensor fluorescence change; type: cell-based, cultured rat cortical neurons; conditions: read-out: EC50 values
g5-HT2m = conditions: read-out: EC50 values
g5-HT2h = conditions: read-out: EC50 values
[5] = tested on: 5-HT release in mouse dorsal cortex; assay: Mesoscopic imaging of optogenetically evoked cortical 5-HT release; type: in vivo, mice; conditions: fluoxetine 20 mg/kg i.p., GBR 12909 10 mg/kg i.p.
Method in brief: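 In Sert-Cre mice, 300 nl AAV9-EF1a-DIO-ChrimsonR was injected into the DRN (AP −6.1, ML 0, depth 3 mm, 32° AP angle), with an optical fiber 0.2 mm above the site. Mice recovered ≥7 d and were habituated head-fixed over >3 d.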

r5-HT1.0 [6] = assay: Pharmacological specificity of r5-HT1.0 in HEK293T cells; type: cell-based; conditions: compounds 10 μM except RS 100 μM
g5-HT3.0 [7] = assay: Pharmacological specificity of g5-HT3.0 in HEK293T cells; type: cell-based; conditions: compounds 10 μM except RS 100 μM
GPCR-mediated Gs pathway = assay: Luciferase complementation assay; type: cell-based; conditions: HEK293T cells, 5-HT 0.01 nM to 1 mM
β-arrestin pathway = assay: Tango assay; type: cell-based; conditions: HTLA cells, 5-HT 0.01 nM to 100 μM

Question: Which results are given for NCCc1c[nH]c2ccc(O)cc12 [5-HT, serotonin (5-hydroxytryptamine)]?
Answer: pEC50 (r5-HT1.0 [1]): ~6.10; pEC50 (g5-HT3.0 [2]): ~6.82; pEC50 (g5-HT3.0 [3]): 7.10; pEC50 (r5-HT1.0 [4]): 6.22; pEC50 (g5-HT2m): 5.62; pEC50 (g5-HT2h): 7.15

Question: For Fc1ccc(C(OCCN2CCN(CCCc3ccccc3)CC2)c2ccc(F)cc2)cc1 [GBR 12909], which “baseline 5-HT levels (g5-HT3.0 signal)” value [5] is on record?
Answer: Its value is “no effect”.

Question: Which “block of 5-HT induced response of r5-HT1.0” value (r5-HT1.0 [6]) does the source give for COc1cc(N)c(Cl)cc1C(=O)OCCCN1CCCCC1 [RS 23597-190] here?
Answer: Its value is “blocked”.

Question: And the “block of 5-HT induced response of g5-HT3.0” value (g5-HT3.0 [7])?
Answer: Its value is “blocked”.

Question: With CNCCC(Oc1ccc(C(F)(F)F)cc1)c1ccccc1 (stereo not drawn) [fluoxetine] as the compound, how does the “baseline 5-HT levels (g5-HT3.0 signal)” value [5] read?
Answer: Its value is “gradual increase”.

Question: Which “downstream coupling, Gs pathway” value (GPCR-mediated Gs pathway) does the source give for “wild-type 5-HTR4: wild-type 5-HTR4 receptor” here?
Answer: Its value is “high basal activity and robust, dose-dependent coupling”.

Question: What about the “downstream coupling, β-arrestin pathway” value (β-arrestin pathway) of the same compound?
Answer: Its value is “high basal activity and robust, dose-dependent coupling”.

Source: paper PMC11377854 (Nature methods, 2024)
